Starred links: 1 amine or outer side, 2 acyl side, 3 side chain; linkers in the order of their positions; H or OH if unused. Non-standard residues stand in square brackets, D forms with d. Residues, ends and D or L forms follow the SMILES beside them. Lys(Me2) = CN(C)CCCC[C@H](N)C(=O)O; hArg = N=C(N)NCCCC[C@H](N)C(=O)O; X1 = NCCCC(CC(=O)[*:2])N[*:1]; hLys = NCCCCC[C@H](N)C(=O)O; Nlys = NCCCCNCC(=O)O
Key:
[1] = Half-life of the conjugate when treated with 25% murine serum for enzymatic stability; No data available; type: ADME; details: mouse
Outline: (§1)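 Conjugates at 20 μM in 10% FBS RPMI 1640 medium or 25% mouse serum (Hepes-stabilised, diluted in PBS, pH 7.1–7.4), incubated at 37 °C. Sampled to 168 h (FBS) or 48 h (serum); proteins precipitated with 10% DCA, PNA 6mer internal standard added. Analysed by C3 RP-HPLC at 60 °C; t1/2 from normalised full-length peak area versus time.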

[2] = Half-life of the conjugate when treated with 10% foetal bovine serum for enzymatic stability; type: ADME, Bos taurus; details: cattle; outline: as §1
CD40 mRNA [3] = assay: […] CD40 expression in BCL1 cells treated with 3 uM peptide nucleic acid (PNA)conjugate; n=3; type: functional, cell-based; details: Mus musculus
Outline: (§2)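 Mouse BCL1 cells in DMEM with 10% FBS, given conjugate at 1, 3 or 10 μM by free uptake (no transfection agent) for 3 days. Cells trypsinised and stained 1 h with FITC anti-CD40 (HM40-3) or isotype control, then surface CD40 read by flow cytometry. Results are % untreated control, mean ± SD, n = 3.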

CD40 mRNA [4] = assay: […] CD40 expression in BCL1 cells treated with 1 uM peptide nucleic acid (PNA)conjugate; n=3; type: functional, cell-based; details: Mus musculus; outline: as §2
BCL1 [5] = assay: Inhibitory concentration against BCL1 cell proliferation in WST-1 assay; Range 10-20; type: functional, Mus musculus
Outline: (§3)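 BCL1 cells, 2000 per well, grown in DMEM with 10% FBS at 37 °C and 5% CO2. Exposed to conjugate for 3 days, then viable cells read by WST-1 absorbance at 450 nm. Value is the concentration at which absorbance fell below 50% of untreated control; triplicates.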

CD40 mRNA [6] = assay: […] CD40 expression in BCL1 cells treated with 10 uM peptide nucleic acid (PNA)conjugate; n=3; type: functional, cell-based; details: Mus musculus; outline: as §2
[7] = Half-life of the conjugate when treated with 25% murine serum for enzymatic stability; type: ADME; details: mouse; outline: as §1
BCL1 [8] = assay: Inhibitory concentration against BCL1 cell proliferation in WST-1 assay; Range 5-10; type: functional, Mus musculus; outline: as §3
BCL1 [9] = assay: Inhibitory concentration against BCL1 cell proliferation in WST-1 assay; type: functional, Mus musculus; outline: as §3
[10] = Half-life of the conjugate when treated with 25% murine serum for enzymatic stability; Range 2-3 h; type: ADME; details: mouse; outline: as §1

Row | SMILES | T1/2 [1] | half-life [2] | half-life [7] | half-life [10] | UTC (CD40 mRNA [3]) | UTC (CD40 mRNA [4]) | IC50 (BCL1 [5]) | UTC (CD40 mRNA [6]) | Cell viability (BCL1 [8]) | IC50 for cell proliferation (BCL1 [9])
1 | NCCCC[C@@H](C=O)NC(=O)CC(CCCN)NC(=O)CC(CCCN)NC(=O)CC(CCCN)NC(=O)CC(CCCN)NC(=O)CC(CCCN)NC(=O)CC(CCCN)NC(=O)CC(CCCN)NC(=O)CC(N)CCCN (some centres undefined) |  | > 168 h | > 48 h |  | 81% | 94% |  | 66% | 10 µM | 
2 | N=C(N)NCCC[C@H](NC(=O)[C@H](CCCNC(=N)N)NC(=O)[C@H](CCCNC(=N)N)NC(=O)[C@H](CCCNC(=N)N)NC(=O)[C@H](CCCNC(=N)N)NC(=O)[C@H](CCCNC(=N)N)NC(=O)[C@H](CCCNC(=N)N)NC(=O)[C@@H](N)CCCNC(=N)N)C(=O)N[C@H](C=O)CCCCN (H-RRRRRRRRK-aldehyde) |  | 20 h |  | 3 h | 81% | 102% |  | 60% |  | >20 µM
3 | NCCCC[C@@H](C=O)NC(=O)[C@H](CCCCN)NC(=O)[C@H](CCCCN)NC(=O)[C@H](CCCCN=C(N)N)NC(=O)[C@H](CCCCN)NC(=O)[C@H](CCCCN)NC(=O)[C@H](CCCCN=C(N)N)NC(=O)[C@H](CCCCN)NC(=O)[C@@H](N)CCCCN (H-KK[hArg]KK[hArg]KKK-aldehyde) | No data available | > 168 h |  |  | 75% | 92% |  | 36% |  | 10 µM
4 | NCCCCC[C@H](NC(=O)[C@H](CCCCN)NC(=O)[C@H](CCCCCN)NC(=O)[C@H](CCCCN)NC(=O)[C@H](CCCCCN)NC(=O)[C@H](CCCCN)NC(=O)[C@H](CCCCCN)NC(=O)[C@@H](N)CCCCN)C(=O)N[C@H](C=O)CCCCN (H-K[hLys]K[hLys]K[hLys]K[hLys]K-aldehyde) | No data available | > 168 h |  |  | 61% | 81% |  | 32% |  | >20 µM
5 | CN(C)CCCC[C@H](NC(=O)[C@H](CCCCN)NC(=O)[C@H](CCCCN(C)C)NC(=O)[C@H](CCCCN)NC(=O)[C@H](CCCCN(C)C)NC(=O)[C@H](CCCCN)NC(=O)[C@H](CCCCN(C)C)NC(=O)[C@@H](N)CCCCN)C(=O)N[C@H](C=O)CCCCN (H-K[Lys(Me2)]K[Lys(Me2)]K[Lys(Me2)]K[Lys(Me2)]K-aldehyde) | No data available | > 168 h |  |  | 89% | 96% |  | 53% |  | 20 µM

Now from value to compound, other results behind:

Row | T1/2 [1] | half-life [2] | half-life [7] | half-life [10] | SMILES | UTC (CD40 mRNA [3]) | UTC (CD40 mRNA [4]) | IC50 (BCL1 [5]) | UTC (CD40 mRNA [6]) | Cell viability (BCL1 [8]) | IC50 for cell proliferation (BCL1 [9])
6 | No data available | > 168 h |  |  | NCCCC[C@H](NC(=O)CN(CCCCN)C(=O)[C@H](CCCCN)NC(=O)CN(CCCCN)C(=O)[C@H](CCCCN)NC(=O)CN(CCCCN)C(=O)[C@H](CCCCN)NC(=O)CN(CCCCN)C(=O)[C@@H](N)CCCCN)C(=O)O (H-K[Nlys]K[Nlys]K[Nlys]K[Nlys]K-OH) | 96% | 111% | 20 µM | 70% |  | 
7 | No data available | > 168 h |  |  | NCCCC[C@@H](C=O)NC(=O)[C@H](CCCCN)NC(=O)[C@H](CCCCN)NC(=O)CC(CCCN)NC(=O)[C@H](CCCCN)NC(=O)[C@H](CCCCN)NC(=O)CC(CCCN)NC(=O)[C@H](CCCCN)NC(=O)[C@@H](N)CCCCN (some centres undefined) (H-KK[X1]KK[X1]KKK-aldehyde) | 82% | 98% |  | 61% | 10 µM | 
8 |  | 90 h |  | 3 h | NCCCC[C@@H](C=O)NC(=O)[C@H](CCCCN)NC(=O)[C@H](CCCCN)NC(=O)[C@H](CCCN=C(N)N)NC(=O)[C@H](CCCCN)NC(=O)[C@H](CCCCN)NC(=O)[C@H](CCCN=C(N)N)NC(=O)[C@H](CCCCN)NC(=O)[C@@H](N)CCCCN (H-KKRKKRKKK-aldehyde) | 76% | 90% | 20 µM | 43% |  | 
9 | No data available | > 168 h |  |  | NCCCC[C@@H](C=O)NOC(=O)C(CCCN)NC(=O)[C@H](CCCCN)NOC(=O)C(CCCN)NC(=O)[C@H](CCCCN)NOC(=O)C(CCCN)NC(=O)[C@H](CCCCN)NOC(=O)C(CCCN)NC(=O)[C@@H](N)CCCCN (some centres undefined) | 61% | 94% |  | 42% |  | 5 µM

Source: ChEMBL document CHEMBL1141128, “Structure-activity relationship study on a simple cationic peptide motif for cellular delivery of antisense peptide nucleic acid” (J Med Chem, 2005)
